Sampled rows, rich in hits. Any-hit rate of the full collection: about 2.1%.
MsrA act – activates bovine MsrA enzyme | purified bovine MsrA, absorbance read-out | activation, % at 10.6 µM | 0.3% of 360,000 active; in the data active = activation above about 7.5%
PKA-R1A act – PKA-R1A complex activation; P00514+P68181; PKA-R1A dissociation, Cy5-IP20 fluorescence polarization; scaled: DMSO 0%, 113 µM cGMP 100%; activation, % at 11.4 µM; 0.083% of 340,000 active; AID 504707;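 active = percent activation above the mean of all tested compounds plus 3 SD, cut at about 19% in these data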;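 note: higher means more PKAc released from R1A so a rise in polarization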
IMP-1 inhibitor – blocks Pseudomonas aeruginosa IMP-1 metallo-beta-lactamase. purified IMP-1, nitrocefin hydrolysis, epi-absorbance fluorescence. inhibition, % at 5.6 µM. 0.45% of 290,000 active. AID 1556;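 active = inhibition above the mean plus 3 SD of all compounds in the same screening run, cut at about 4.5% in these data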
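System: Purified recombinant IMP-1 metallo-beta-lactamase enzyme | Measured by: Fluorescence quenching readout, ex 480/em 530 nm | Replication: Singlicate | Incubation: 15 min preincubation plus 25 min reaction at 25 °C | Evaluation: Percent inhibition from optical density relative to buffer-blank wells | Benchmarks: DMSO with and without IMP-1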
MsrA inh – bovine MsrA inhibition | inhibition, % at 15.5 µM | 0.75% of 360,000 active | AID 651718 | purified bovine MsrA, absorbance read-out
PKA-R2B act – activators of human PKA-R2B complex; P22694+P31323; PKA-R2B holoenzyme dissociation, Cy5-IP20 fluorescence polarization; R2B truncated from residue 108, S112A mutant; 0% DMSO only, 100% 113 µM cGMP; activation, % at 11.4 µM; 0.079% of 340,000 active; AID 504700;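 active = activation above a cutoff set at the mean over all compounds plus 3 SD, cut at about 18% in these data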;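 note: higher means more holoenzyme dissociation and a rise in polarization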
Target sequence (P31323 whole entry, looked up, other chains not shown, the tested form may be a part): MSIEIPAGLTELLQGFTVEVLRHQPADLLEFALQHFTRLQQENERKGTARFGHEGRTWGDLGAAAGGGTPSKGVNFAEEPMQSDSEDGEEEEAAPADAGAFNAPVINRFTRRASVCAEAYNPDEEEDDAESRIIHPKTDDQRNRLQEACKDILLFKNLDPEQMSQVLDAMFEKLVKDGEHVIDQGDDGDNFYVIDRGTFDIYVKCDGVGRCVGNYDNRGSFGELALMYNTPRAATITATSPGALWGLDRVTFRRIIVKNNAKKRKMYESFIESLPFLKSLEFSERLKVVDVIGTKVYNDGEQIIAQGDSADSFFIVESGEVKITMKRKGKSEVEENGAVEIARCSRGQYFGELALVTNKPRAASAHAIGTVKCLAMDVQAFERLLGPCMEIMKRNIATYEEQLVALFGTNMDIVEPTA
VIM-2 inhibitor – blocks Pseudomonas aeruginosa VIM-2 metallo-beta-lactamase | purified VIM-2, nitrocefin hydrolysis, epi-absorbance fluorescence | inhibition, % at 5.6 µM | 0.89% of 290,000 active | AID 1527;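 active = inhibition above the mean of all tested compounds plus 3 SD, cutoff set per screening run, cut at about 7.5% in these data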;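 note: red hydrolysis product quenches plate fluorescence so inhibitors raise well fluorescence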
MsrA conf – bovine MsrA inhibition, confirmed. shares compounds with MsrA inh. purified bovine MsrA, absorbance read-out. inhibition, % at 15.5 µM. 41% of 2,300 active. AID 651822;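 note: coupled to thioredoxin reductase with NADPH and selenocystamine and DMSO as substrate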
Hits are given with their value; i = inactive; nt = no result shown. Cut-off read from the data, not from the text of the source, unless noted: active = inhibition above about 4.5%; inactive = the rest.

SMILES	MsrA act	PKA-R1A act	IMP-1 inhibitor	MsrA inh	PKA-R2B act	VIM-2 inhibitor	MsrA conf
C/C(CCCO)=N/Nc1ccc([N+](=O)[O-])cc1[N+](=O)[O-]	i	i	i	14	i	i	7.0
CCCCCCCCN1C(=O)[C@H](CC(=O)NCc2ccc(C)o2)C[C@@]2(C(=O)OCC)CCC=C12	nt	nt	nt	i	nt	nt	nt
O=C(O)c1ccc(/C=N/NC(=S)NCCN2CCOCC2)cc1	i	i	i	6.1	i	i	i
CCOC(=O)c1c[nH]c2c(C)ccc(Cl)c2c1=O	i	i	i	i	i	i	nt
CC(=O)Nc1ccc(NC(=O)/C=C/c2ccc3c(c2)OCO3)cc1	i	i	i	5.5	i	i	i
COc1ccc(Cl)cc1C(=O)NCCCn1ccnc1	i	i	i	i	i	i	nt
O=C(Nc1ccc([N+](=O)[O-])cn1)c1ccc(Br)o1	i	i	i	5.6	i	i	i
COc1ccc(/C=C/C(=O)NC(=S)Nc2ccc(S(=O)(=O)Nc3nccnc3OC)cc2)cc1	i	i	i	5.2	i	i	6.0
CN(c1ccccc1)S(=O)(=O)c1cccc(C(=O)NCC(=O)Nc2ccc(F)c(F)c2F)c1	i	i	nt	i	i	nt	nt
OC(c1ccc(Cl)c(F)c1)c1ncc(-c2cccc(C(F)(F)F)c2)[nH]1 (stereo unspecified)	i	nt	nt	i	nt	nt	nt
COC(=O)[C@@]12CCCN1[C@H](c1ccc(-c3ccc(Cl)c(Cl)c3)c(OC)c1)[C@H]1C(=O)N(C)C(=O)[C@H]12	i	i	nt	i	i	nt	nt
CC1CCN(S(=O)(=O)c2nnc(NC(=O)COc3ccccc3)s2)CC1	i	i	i	i	i	i	nt
CC(=O)COc1ccc2c(-c3ccccc3)cc(=O)oc2c1C	i	i	i	19.1	i	i	21.8
Cc1nc2ccccc2c(=O)n1/N=C/c1cn(-c2ccccc2)nc1-c1cccs1	i	i	i	14	i	i	4.9
c1ccc(-n2nnnc2-n2cnc3ccccc32)cc1	i	i	i	9.9	i	i	4.7
O=C(O)c1ccc(/C=N/n2c(C3CCCCC3)n[nH]c2=S)cc1	i	i	i	i	i	i	nt
Nc1ncnc(NCc2ccccc2)c1[N+](=O)[O-]	i	i	i	4.9	i	i	i
CC(C)OC(=O)c1c(NC(=O)C2CC=CCC2C(=O)O)sc2c1CCCCC2 (stereo unspecified)	i	i	i	i	i	i	nt
CCN(/N=C/C=C/c1ccccc1)c1cc(=O)n(C)c(=O)[nH]1	i	i	i	10.6	i	i	10.7
COc1ccc(N=C2CC(C)(C)CC(=O)/C2=C(/O)c2ccccc2)cc1	i	i	i	4.9	i	i	i
CSc1c(N(C)C)c(=O)c1=S	nt	nt	nt	5.2	nt	nt	i
COCCCNC(=S)NNC(=O)c1ccc(C(C)(C)C)cc1	i	i	i	i	i	i	nt
NC(=O)/C=C/C(=O)Nc1ccc(Cl)cc1	i	i	i	i	i	i	nt
CS(=O)(=O)Nc1ccc(-c2cn3cccnc3n2)cc1	i	i	i	4.8	i	i	i
COCCn1c(C)cc(C(=O)CSc2nc3ccccc3c(=O)n2Cc2ccco2)c1C	i	i	i	i	i	i	nt
SMILES	MsrA act	PKA-R1A act	IMP-1 inhibitor	MsrA inh	PKA-R2B act	VIM-2 inhibitor	MsrA conf
N#C/C(=C/Nc1ccccc1)c1ccsc1	i	i	i	4.8	i	i	i
COc1ccc(NC(=O)c2sc3nc(N4CCCC4)c4c(c3c2N)CC(C)(C)OC4)cc1	i	i	i	5.3	i	i	i
COc1ccc(CCNc2oc(-c3ccc(OC)c(OC)c3)nc2C#N)cc1	i	i	i	i	i	i	nt
CSCc1c(C(=O)N2CCCc3ccccc32)oc2ccccc12	i	i	nt	8.4	i	nt	i
CCCCc1c(-c2ccccc2OC)ncn1Cc1cccc(F)c1	nt	nt	nt	i	nt	nt	nt
COCCNC(=S)N(C)[C@H]1C[C@H]2c3[nH]c4c(-c5ccc6c(c5)OCO6)cccc4c3CCN2C(=O)[C@H]1[C@H](C)O	nt	nt	nt	i	nt	nt	nt
Cc1ccc2oc(-c3ccco3)cc(=O)c2c1	i	i	i	7.7	i	i	5.4
CCOC(=O)c1sc2nc(C)c3c(c2c1N)CC(C)(C)OC3	i	i	i	i	i	i	nt
COc1ccccc1NC=C1C(=O)OC(C)(C)OC1=O	i	i	i	5.5	i	i	i
COc1cc2c(cc1OCc1ccccc1)/C(=C/C(=O)OCc1ccccc1)OC2	nt	nt	nt	i	nt	nt	nt
CCOC(=O)CC(C)(C)/C(C)=N/Nc1ccc([N+](=O)[O-])cc1[N+](=O)[O-]	i	i	i	9.8	i	i	13
Cc1ccccc1C(=O)Nc1cccc(-c2ccc3nncn3n2)c1	i	i	i	i	i	i	nt
N#CCCC(CCC#N)(CCC#N)c1cc[n+](CCc2ccccn2)cc1	i	i	nt	i	i	nt	nt
O=c1[nH]c2ccccc2cc1CN(CC1CCCO1)S(=O)(=O)c1ccccc1 (stereo unspecified)	i	i	i	i	i	i	nt
CCn1c(C)nc2cc(C(=O)N/N=C/c3ccc(O)cc3)ccc21	i	i	i	5.0	i	i	i
COC(=O)[C@]12C[C@H](CC(=O)NCc3cccc4ccccc34)C(=O)N(CCC3=CCCCC3)C1=C[C@H](COCc1ccccc1)O[C@@H]2C	nt	nt	nt	i	nt	nt	nt
CC1CCN(C(=O)COc2ccc3ccccc3c2Br)CC1	i	i	i	i	i	i	nt
C/C(CCC(=O)O)=N/Nc1ccc([N+](=O)[O-])cc1[N+](=O)[O-]	i	i	i	13	i	i	9.8
C[C@@H]1CN[C@H](CCO)/C1=C\c1ccccc1	i	i	nt	i	i	nt	nt
O=C(O)c1cccc2c1-c1ccc([N+](=O)[O-])cc1C2=O	i	i	nt	i	i	nt	nt
CCCCOCC1CN(CCCC)S(=O)(=O)c2c(cccc2N2CCCC2)O1 (stereo unspecified)	nt	nt	nt	i	nt	nt	nt
Cc1cc(C)c[n+](-c2[nH]c(=O)sc2/C=N/NC([S-])=Nc2ccccc2)c1	i	i	i	4.9	i	i	6.2
O=[N+]([O-])c1ccc(Nc2ccccc2O)c([N+](=O)[O-])c1	i	i	nt	5.7	i	nt	7.2
S=c1nccc(-c2ccc3c(c2)CCO3)[nH]1	i	i	i	5.6	i	i	i
CCn1c(=O)c2cc(C(=O)NC(C)C)sc2c2ccccc21	i	i	i	i	i	i	nt
Cc1cc(O)ccc1C1(c2ccc(O)cc2C)OC(=O)c2ccccc21	i	i	i	i	i	i	nt
Cc1c(N2C(=O)CS/C2=N\N=C\c2ccc(Cl)cc2)c(=O)n(-c2ccccc2)n1C	i	i	i	i	i	i	nt

Compound activity (PubChem BioAssay)
